Source: ChEMBL document CHEMBL1156600, “Diacarperoxides, norterpene cyclic peroxides from the sponge Diacarnus megaspinorhabdosa” (J Nat Prod, 2008)
In brackets after ≈: the same amount, converted by molar mass. Activity calls are given as the source filed them. The rule behind the calls is not given here.

Tests used:
[1] = tested on: HeLa; assay: Cytotoxicity against human HeLa cells by MTT assay; assay type: functional, cell-based
Method in brief: (§1)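 Antiproliferative MTT (microculture tetrazolium) read-out in cancer cell lines: HeLa human cervix carcinoma, L5178Y mouse lymphoma, PC12 rat […] cells.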

[2] = tested on: PC-12; assay: Cytotoxicity against rat PC12 cells by MTT assay; assay type: functional, cell-based; method in brief: as §1
[3] = Toxicity in Artemia salina assessed as mortality at 10 ug/ml after 24 hrs; assay type: organism-based; conditions: in vivo, read-out: Activity
[4] = Toxicity in Artemia salina assessed as mortality at 10 ug/ml after 48 hrs; assay type: organism-based; conditions: in vivo, read-out: Activity
[5] = tested on: L5178Y; assay: Cytotoxicity against mouse L5178Y cells by MTT assay; assay type: functional, cell-based; method in brief: as §1

SMILES | EC50 [1] | EC50 [2] | mortality at 24 h, 10 ug/ml [3] | mortality at 48 h, 10 ug/ml [4] | EC50 [5] | Activity [1] | Activity [2] | Activity [5]
COC(=O)[C@H](C)[C@H]1CC[C@@](C)(CCC2=C(C)CCCC2(C)C)OO1 [NUAPAPUIN A METHYL ESTER] | 5.5 µg/mL (≈ 16.2 µM) | 6.2 µg/mL (≈ 18.3 µM) | 100% | 100% | 0.76 µg/mL (≈ 2.25 µM) |  |  | 
CCCC(O)CCC(C)(O)CC/C=C(\C)CCC1=C(C)CCCC1(C)C (centres undefined) [DIACARDIOL A] | > 10 µg/mL | > 10 µg/mL | 20% | 40% | 4.8 µg/mL (≈ 13.2 µM) |  |  | 
COC(=O)[C@H](C)[C@H]1CC[C@@](C)(CCC2=C(C)C(=O)CCC2(C)C)OO1 [DIACARPEROXIDE A] |  |  | 35% | 55% | > 10 µg/mL | inactive | inactive | 
COC(=O)[C@H](C)[C@@H]1CC[C@@](C)(CCC2=C(C)C(=O)CCC2(C)C)OO1 [METHYL DIACARNOATE A] |  |  |  |  | < 3 µg/mL | inactive | inactive | 
CC1=C(CC/C(C)=C/CC[C@@]2(C)CC[C@@H]([C@H](C)C(=O)O)OO2)C(C)(C)CCC1 [EPIMUQUBILIN A] | 7.2 µg/mL (≈ 18.3 µM) | > 10 µg/mL | 25% | 50% | 0.28 µg/mL (≈ 0.713 µM) |  |  | 
COC(=O)[C@@H](C)[C@@H]1CC[C@](C)(CCC(=O)C(C)(C)CCCC(C)=O)OO1 [DIACARPEROXIDE B] |  |  | 45% | 55% | 10 µg/mL (≈ 27 µM) | inactive | inactive | 
CC1=C(CC[C@]2(C)CC[C@H]([C@@H](C)C(=O)O)OO2)[C@@]2(C)CCCC(C)(C)[C@@H]2CC1=O [DIACARPEROXIDE F] | 0.6 µg/mL (≈ 1.48 µM) | 0.8 µg/mL (≈ 1.97 µM) |  |  | 0.06 µg/mL (≈ 0.148 µM) |  |  | 
COC(=O)[C@H](C)[C@@H]1CC[C@@](C)(CCC(=O)C(C)(C)CCCC(C)=O)OO1 [DIACARPEROXIDE C] |  |  | 35% | 55% | > 10 µg/mL | inactive | inactive | 
C=C1CCCC(C)(C)C1(O)CC/C(C)=C/CC[C@]1(C)CC[C@H]([C@@H](C)C(=O)OC)OO1 (some centres undefined) [EPIMUQUBILIN B] | 1 µg/mL (≈ 2.37 µM) | 6 µg/mL (≈ 14.2 µM) | 45% | 60% | < 0.1 µg/mL |  |  | 
COC(=O)[C@H](C)[C@@H]1CC[C@@](C)(CCC2=C(C)CCCC2(C)C)OO1 |  |  | 25% | 65% |  | inactive | inactive | inactive
COC(=O)[C@H](C)[C@H]1CC[C@@](C)(CCC2=C(C)C(=O)C[C@@H]3C(C)(C)CCC[C@@]23C)OO1 [DIACARPEROXIDE G] | > 10 µg/mL | > 10 µg/mL | 50% | 60% | 2 µg/mL (≈ 4.76 µM) |  |  | 
CC1=C(CC[C@]2(C)CC[C@H]([C@@H](C)C(=O)O)OO2)[C@]2(C)CCCC(C)(C)[C@H]2CC1 [DIACARPEROXIDE D] | 0.17 µg/mL (≈ 0.433 µM) | 8.1 µg/mL (≈ 20.6 µM) |  |  | < 0.1 µg/mL |  |  | 
